Data published in ChEMBL document CHEMBL4725282, “Discovery of a Conformationally Constrained Oxazolidinone with Improved Safety and Efficacy Profiles for the Treatment of Multidrug-Resistant Tuberculosis” (J Med Chem, 2020).

Tests used:
[1] = Toxicity in female Sprague-Dawley rat assessed as change in lymphocyte level at 450 mg/kg/day, po administered for 4 weeks followed by 2 week recovery period (Rvb =76.9 +/- 4.6 %); assay type: organism-based; details: in vivo, 672 h
[2] = Toxicity in female Sprague-Dawley rat assessed as change in hemoglobin count at 450 mg/kg/day, po administered for 4 weeks followed by 2 week recovery period (Rvb =136 +/- 7 g/L); assay type: organism-based; details: in vivo, 672 h
[3] = Toxicity in female Sprague-Dawley rat assessed as change in lymphocyte level at 150 mg/kg/day, po administered for 4 weeks followed by 2 week recovery period (Rvb =76.9 +/- 4.6 %); assay type: organism-based; details: in vivo, 672 h
[4] = Toxicity in female Sprague-Dawley rat assessed as change in hematocrit level at 450 mg/kg/day, po administered for 4 weeks followed by 2 week recovery period (Rvb =41.1 +/- 1.4 %); assay type: organism-based; details: in vivo, 672 h
[5] = Genotoxicity in CHO-WBL cells assessed as chromosome aberration at 20 to 150 ug/ml measured after 20 hrs in absence of S9 fraction by Giemsa staining based; assay type: toxicity, cell-based, Cricetulus griseus; details: chinese hamster, dose 20-150 µg/ml
In short: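 CHO-WBL cells in McCoy's 5A with 10% FBS, seeded 20-24 h before treatment. Compound in DMSO, with or without serum-free S-9 mix. Treatment either 3 h, then HBSS wash and 17 h further culture, or 20 h; harvest at 20 h from treatment start. Colcemid 0.1 μg/mL for the final 2 h, hypotonic KCl, methanol:acetic acid fixation, Giemsa stain. 300 metaphases per concentration (150 per duplicate flask) scored.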

[6] = Toxicity in female Sprague-Dawley rat assessed as body weight loss at 50 to 450 mg/kg/day, po administered for 4 weeks measured at 1 week interval; assay type: organism-based; details: in vivo, 672 h, dose 50-450 mg/kg/day
In short: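 SD rats, 6-7 weeks, 12 male and 12 female per group. Oral dosing once daily at 50, 150 or 450 mg/kg/day or vehicle for 4 weeks, then 2-week recovery. 8 per sex dissected after last dose, remaining 4 per sex after 14-day recovery. Body weight, urine, food intake and clinical signs monitored.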

[7] = Toxicity in male Sprague-Dawley rat assessed as change in neutrophil level at 450 mg/kg/day, po administered for 4 weeks followed by 2 week recovery period (Rvb =15.9 +/- 3.4 %); assay type: organism-based; details: in vivo, 672 h
[8] = Toxicity in male Sprague-Dawley rat assessed as change in hematocrit level at 50 mg/kg/day, po administered for 4 weeks followed by 2 week recovery period (Rvb =45.2 +/- 1.7 %); assay type: organism-based; details: in vivo, 672 h
[9] = Toxicity in female Sprague-Dawley rat assessed as change in mean platelet volume at 50 mg/kg/day, po administered for 4 weeks followed by 2 week recovery period (Rvb =7.1 +/- 0.5 fL); assay type: organism-based; details: in vivo, 672 h
[10] = Volume of distribution in Balb/c mouse at 2.5 mg/kg, iv by LC-MS/MS analysis; assay type: ADME, organism-based; details: in vivo
[11] = Toxicity in male Sprague-Dawley rat assessed as mortality at 50 to 450 mg/kg/day, po administered for 4 weeks followed by 2 week recovery period; assay type: organism-based; details: in vivo, 672 h, dose 50-450 mg/kg/day
[12] = Toxicity in male Sprague-Dawley rat assessed as change in neutrophil level at 150 mg/kg/day, po administered for 4 weeks followed by 2 week recovery period (Rvb =15.9 +/- 3.4 %); assay type: organism-based; details: in vivo, 672 h
[13] = Toxicity in female Sprague-Dawley rat assessed as mortality at 50 to 450 mg/kg/day, po administered for 4 weeks; assay type: organism-based; details: in vivo, 672 h, dose 50-450 mg/kg/day
In short: (§1)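 SD rats, 6-7 weeks old (96 in total), split into vehicle, 50, 150 and 450 mg/kg/day groups of 12 females and 12 males each, given oral doses once daily for 4 weeks, then 2 weeks of recovery. Mortality, body weight, food intake, eyes, urine and neuropsychic signs were observed. Organ and bone marrow histopathology was done on 8 rats per sex per group after the last dose and on the remaining 4 per sex after 14 days of recovery.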

[14] = Toxicity in female Sprague-Dawley rat assessed as change in mean corpuscular volume at 150 mg/kg/day, po administered for 4 weeks followed by 2 week recovery period (Rvb =56.1 +/- 0.8 fL); assay type: organism-based; details: in vivo, 672 h
[15] = Toxicity in male Sprague-Dawley rat assessed as change in hemoglobin count at 150 mg/kg/day, po administered for 4 weeks followed by 2 week recovery period (Rvb =144 +/- 5 g/L); assay type: organism-based; details: in vivo, 672 h
[16] = Toxicity in male Sprague-Dawley rat assessed as body weight loss at 50 to 450 mg/kg/day, po administered for 4 weeks followed by 2 week recovery period measured at 1 week interval; assay type: organism-based; details: in vivo, 672 h, dose 50-450 mg/kg/day; in short: as §1
[17] = Toxicity in female Sprague-Dawley rat assessed as change in reticulocyte level at 150 mg/kg/day, po administered for 4 weeks followed by 2 week recovery period (Rvb =2.85 +/- 0.53 %); assay type: organism-based; details: in vivo, 672 h
[18] = Toxicity in male Sprague-Dawley rat assessed as abnormalities in urine at 50 to 450 mg/kg/day, po administered for 4 weeks measured within last 7 days of treatment period; assay type: organism-based; details: in vivo, 672 h, dose 50-450 mg/kg/day; in short: as §1
[19] = Toxicity in female Sprague-Dawley rat assessed as change in mean corpuscular hemoglobin at 150 mg/kg/day, po administered for 4 weeks followed by 2 week recovery period (Rvb =18.5 +/- 0.6 pg); assay type: organism-based; details: in vivo, 672 h
[20] = Toxicity in male Sprague-Dawley rat assessed as change in white blood cell count at 450 mg/kg/day, po administered for 4 weeks followed by 2 week recovery period (Rvb =6.12 +/- 1.10 10^9/L); assay type: organism-based; details: in vivo, 672 h
In short: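 SD rats aged 6-7 weeks, 24 per group (12 female, 12 male): vehicle, 50, 150 or 450 mg/kg/day given orally once daily for 4 weeks, then 2-week recovery. 8 per sex per group dissected after the last dose and 4 per sex after 14-day recovery. Hematology included WBC count, reported as mean ± SD (n = 12), compared with vehicle.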

[21] = Half life in Sprague-Dawley rat hepatocytes at 2 uM by LC-MS/MS analysis; assay type: ADME, cell-based, Hepatocyte
In short: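 Hepatocytes (male CD-1 mouse, male SD rat, male beagle dog, male cynomolgus monkey, pooled human), final 1 μM compound and 1 million cells/mL, made by mixing 2 μM compound with 2 million cells/mL. Incubated at 37 °C in a CO2 incubator; sampled at 0, 15, 30, 60, 90 and 120 min. Quenched with methanol/ACN containing 0.1% formic acid. Parent remaining measured by LC-MS/MS.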

[22] = Toxicity in male Sprague-Dawley rat assessed as effect on food consumption at 50 to 450 mg/kg/day, po administered for 4 weeks followed by 2 week recovery period measured at 1 week interval; assay type: organism-based; details: in vivo, 672 h, dose 50-450 mg/kg/day
[23] = Oral bioavailability in Balb/c mouse at 25 mg/kg by LC-MS/MS analysis; assay type: ADME, organism-based; details: in vivo
In short: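 Female BALB/c mice, 20-25 g, five per route. Dosed 25 mg/kg p.o. in 0.5% carboxymethyl cellulose or 2.5 mg/kg i.v. in 10% DMSO/saline. Blood sampled 5 min-72 h (p.o.) or 2 min-48 h (i.v.), quantified by LC/MS/MS with ESI+. Parameters by non-compartmental analysis; F = (AUCpo×dose_iv)/(AUCiv×dose_po)×100%.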

SMILES: CC(=O)NC[C@@H]1OC(=O)N2c3cc(F)c(N4CCSCC4)cc3OC[C@@H]12
- Activity [1]: 83.7%
- Activity [2]: 122 g/L
- Activity [3]: 83%
- Activity [4]: 36.9%
- Activity [5]: Non-Toxic
- Activity [6]: Non-Toxic
- Activity [7]: 13.7%
- Activity [8]: 43.5%
- Activity [9]: 7.1 fL
- Vd [10]: 2.72 L/kg
- Activity [11]: Non-Toxic
- Activity [12]: 17%
- Activity [13]: Non-Toxic
- Activity [14]: 56.6 fL
- Activity [15]: 141 g/L
- Activity [16]: Non-Toxic
- Activity [17]: 2.89%
- Activity [18]: Non-Toxic
- Activity [19]: 18.8 pg
- Activity [20]: 5.06 10^9/L
- half-life at 2 µM [21]: 1.67 h
- Activity [22]: Non-Toxic
- bioavailability [23]: 55.9%
